An excerpt weighted towards active compounds, which were near 3.1% of everything screened.
FN deposit inh: fibronectin deposition inhibition | 350,000 compounds, 0.086% hits | inhibition, % at 12.6 µM | AH1F fibroblasts, Alexa488-fibronectin deposition fluorescence, overnight | AID 743247;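 active = mean inhibition across replicates of 30% or more, regardless of how many single replicates reach that level; inconclusive = mean under 30% yet at least half of replicates reach 30%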
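material = AH1F fibroblast monolayer depositing Alexa488-labelled fibronectin into matrix | amount = 10000 AH1F cells/well | buffer or medium = DMEM plus 2% serum, read in PBS | incubation = 1 h cell adhesion before compound, then overnight fibronectin incubation | detection = fluorescence at 485 nm excitation, 525 nm emission | evaluation = percent inhibition as loss of matrix-bound fibronectin fluorescence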
FGF22 binding-1: shifts melting point of recombinant human FGF22; activity (Tm shift, normalised), % at 9.99 µM; Q9HCT0; recombinant FGF22 thermal shift, SYPRO orange fluorescence; percent of sucrose octasulfate shift, DMSO zero; 340,000 compounds, 1.5% hits;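 active = mean Tm shift, scaled 0 neutral to 100 positive control, at about 1.3% or above, every replicate too, limit read from the data; inconclusive = no clear call, values can overlap the other calls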
Target sequence (Q9HCT0 whole entry, looked up): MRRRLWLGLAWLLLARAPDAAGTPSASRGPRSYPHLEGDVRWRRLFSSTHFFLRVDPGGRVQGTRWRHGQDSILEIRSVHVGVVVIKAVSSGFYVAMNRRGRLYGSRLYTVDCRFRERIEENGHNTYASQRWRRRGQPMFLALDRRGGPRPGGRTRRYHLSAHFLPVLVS
EWS-Fli block: inhibitors of EWS/Fli oncoprotein transcriptional activity | A673 NR0B1-luciferase reporter, viability-normalised | inhibition, % at 12.6 µM | 350,000 compounds, 0.67% hits | AID 651661;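 active = mean inhibition of at least 50% after viability correction, with every replicate also passing that limit; inconclusive = mean reaches 50% but only one of two replicates passes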;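 also: firefly luciferase signal divided by Alamar Blue viability fluorescence both relative to DMSO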
PAX8 inh HTS: lowers PAX8-driven luciferase in RMG-I cells; AID 652154; inhibition, % at 12.6 µM; 360,000 compounds, 1.2% hits; RMG-I TPO-luciferase reporter, SteadyGlo, 24 h;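 active = mean replicate inhibition at least 60% with every replicate also reaching 60%; inconclusive = only one of the two criteria is met; inactive = mean below 60% and not all replicates reaching 60%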;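 also: luciferase light reporting Pax8 driven TPO promoter activity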
Env fusion inh: inhibitors of HIV Env-mediated cell fusion; HeLa-JRFL Env/CEM21 cell fusion, luciferase; 360,000 compounds, 1.1% hits; inhibition, % at 12.3 µM;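 active = mean replicate inhibition score of at least 50 and every replicate individually at or above 50; inconclusive = only one of the two criteria met; inactive = mean below 50 and not all replicates reaching 50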
PGC1a acetyl inh: PGC1a acetylation modulation, inhibitor mode | U2OS PGC1a acetylation, AlphaScreen anti-acetyl-lysine; with virally co-expressed GCN5 acetyltransferase | inhibition, % at 15.6 µM | AID 651687 | 350,000 compounds, 0.17% hits;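 active = every replicate shows inhibition of at least 40%; inconclusive = mean inhibition at least 40% but some replicate below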
FGF22 binding-2: FGF22 (human) binding in thermal shift; 1,000 compounds, 2% hits; thermal shift activity, °C (ΔTm) at 38 µM; AID 720646; shares compounds with FGF22 binding-1; recombinant FGF22 thermal shift, SYPRO orange fluorescence;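 active = fitted rise in melting shift crosses a set limit at or below the top valid dose tested; inconclusive = flat fit at mid-level activity, or a poor quality fit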
SYPRO no-protein: counter-screen for FGF22 binders: compound-only thermal shift, no protein; AC50, µM (top dose mostly 38 µM); compound-only SYPRO orange thermal shift counter-screen; shares compounds with FGF22 binding-1; AID 743019; 1,000 compounds, 2% hits;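 active = rising signal whose fitted curve reaches the 0.54 level within the top valid dose, showing a melting point, actives reach about 13 µM in these data; inactive = the rest, including activity in the opposite direction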; also: value is where the raw curve crosses a fixed level and not half-maximal
DNA binder FP: small molecule DNA binding by fluorescence polarization. salmon sperm DNA acridine orange fluorescence polarization. AC35, µM (doses to about 68 µM). AID 720586. shares compounds with EWS-Fli block. 640 compounds, 2% hits;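 active = fitted curve reaches a 35% signal fall AC35 below twice the sample's top valid tested dose, actives reach about 48 µM in these data; inactive = the rest, including activity in the rising direction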;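 also: lower polarization ratio signals compound binding to DNA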
Hits are given with their value.

Cc1ccc(C)c(N2CCN(C(=O)C34CC5CC(C3)CC(n3nnc(C)n3)(C5)C4)CC2)c1 was read as FN deposit inh inactive, FGF22 binding-1 16, EWS-Fli block inactive, PAX8 inh HTS inactive, Env fusion inh inactive, PGC1a acetyl inh inactive, FGF22 binding-2 inactive and SYPRO no-protein inactive.
Screening COCCNC(=O)C[C@H]1CC[C@@H]2[C@H](COC[C@@H](O)CN2C(=O)Nc2ccccc2OC)O1 returned FN deposit inh inactive, FGF22 binding-1 inactive and PGC1a acetyl inh inactive.
For CC(NC(=O)COC(=O)c1ccccc1O)c1ccccc1 (stereo unspecified) the results were FN deposit inh inactive, FGF22 binding-1 inactive, EWS-Fli block inactive, PAX8 inh HTS inactive, Env fusion inh inactive and PGC1a acetyl inh inactive.
Screening C[C@H](NC(=O)C[C@H]1C[C@@H]2c3cc(NC(=O)C4CCOCC4)ccc3O[C@@H]2[C@@H](CO)O1)c1ccccc1 returned FGF22 binding-1 inactive, EWS-Fli block inactive, PAX8 inh HTS inactive, Env fusion inh inactive and PGC1a acetyl inh inactive.
For COc1ccc2c3c([nH]c2c1)[C@@H](CO)N(CC1CCOCC1)CC31CN(C(=O)c2ccc(F)cc2)C1 the results were FGF22 binding-1 inactive, EWS-Fli block inactive and Env fusion inh inactive.
For COc1cc(C(c2c(C)[nH][nH]c2=O)c2c(C)[nH][nH]c2=O)ccc1OC(C)C the results were FGF22 binding-1 inactive, EWS-Fli block 77.9, PAX8 inh HTS inactive, Env fusion inh inactive, PGC1a acetyl inh inactive and DNA binder FP inactive.
Screening O=C(Cc1ccccn1)N1CC(=O)N2[C@H](CO)[C@H](c3ccc(-c4ccccc4)cc3)[C@@H]2C1 returned EWS-Fli block inactive, PAX8 inh HTS inactive and PGC1a acetyl inh inactive.
For Cc1noc(C)c1NC(=O)Nc1ccc2c(c1)CC(=O)N([C@@H](C)CO)C[C@@H](C)[C@@H](CN(C)Cc1ccc(-c3ccccc3)cc1)O2 the results were FGF22 binding-1 inactive, EWS-Fli block inactive, Env fusion inh inactive and PGC1a acetyl inh inactive.
`C[C@H](CO)N1C[C@H](C)[C@H](CN(C)CC2CCCCC2)Oc2c(NC(=O)Nc3ccc4c(c3)OCO4)cccc2C1=O` gave FN deposit inh inactive, FGF22 binding-1 1.4, EWS-Fli block inactive, PAX8 inh HTS inactive, Env fusion inh inactive, PGC1a acetyl inh inactive, FGF22 binding-2 inactive and SYPRO no-protein inactive.
For O=C(Nc1ccc2c(c1)[C@@H]1C[C@H](CC(=O)N3CCCCC3)O[C@@H](CO)[C@@H]1O2)NC1CCCC1 the results were FN deposit inh inactive, FGF22 binding-1 20, EWS-Fli block inactive, PAX8 inh HTS inactive, Env fusion inh inactive, PGC1a acetyl inh inactive, FGF22 binding-2 inactive and SYPRO no-protein inactive.
COc1ccccc1NC(=O)/C=C1\NC(=O)CS1 was read as FN deposit inh inactive, FGF22 binding-1 inactive, EWS-Fli block inactive, PAX8 inh HTS inactive and Env fusion inh inactive.
`COc1ccc(-c2ccc3c(n2)CCCN3S(=O)(=O)c2ccc(F)cc2)cc1` gave FN deposit inh inactive, FGF22 binding-1 inactive, EWS-Fli block inactive, PAX8 inh HTS inactive and Env fusion inh inactive.
Screening CC1=NC(=O)C(N=Nc2cccc(C(=O)O)c2)N1c1ccccc1 (stereo unspecified) returned FGF22 binding-1 inactive, EWS-Fli block 64, PGC1a acetyl inh inactive and DNA binder FP inactive.
CC1(C)N=C(N)N=C(N)N1c1ccc(CCCCc2ccccc2)cc1 was read as FN deposit inh inactive, FGF22 binding-1 inactive, EWS-Fli block 57, PAX8 inh HTS 68, Env fusion inh inactive and DNA binder FP inactive.
`COc1ccc(OC)c(-c2cc(C(F)(F)F)c3c(n2)sc2c(O)cc(=O)[nH]c23)c1` gave FGF22 binding-1 inactive, EWS-Fli block 88.7, PAX8 inh HTS inactive, Env fusion inh inactive and DNA binder FP inactive.
`COc1ccc(CNC(=O)C[C@@H]2CC[C@@H](NS(=O)(=O)c3cccc(OC)c3)[C@H](CO)O2)cc1` gave FGF22 binding-1 inactive, EWS-Fli block inactive, Env fusion inh inactive and PGC1a acetyl inh inactive.
O=c1[nH]c(=O)n([C@H]2C[C@H](O)[C@@H](CO)O2)cc1F was read as FN deposit inh inactive, FGF22 binding-1 inactive, EWS-Fli block 64, PAX8 inh HTS inactive, Env fusion inh 70 and DNA binder FP inactive.
`Cc1ccc(/C=N/Nc2ccc3ccccc3n2)o1` gave FN deposit inh inactive, FGF22 binding-1 inactive, EWS-Fli block 52.8, PAX8 inh HTS inactive, Env fusion inh inactive and DNA binder FP inactive.
`COc1cccc2sc(NNC(=O)C3COc4ccccc4O3)nc12` (stereo unspecified) gave FN deposit inh inactive, FGF22 binding-1 17, EWS-Fli block inactive, PAX8 inh HTS inactive, Env fusion inh inactive, FGF22 binding-2 inactive and SYPRO no-protein inactive.
`COc1ccc(S(=O)(=O)N(C)C[C@@H]2Oc3c(NS(=O)(=O)c4ccc(C)cc4)cccc3C(=O)N([C@H](C)CO)C[C@@H]2C)cc1` gave FGF22 binding-1 1.3, EWS-Fli block inactive, PGC1a acetyl inh inactive, FGF22 binding-2 inactive and SYPRO no-protein inactive.
Screening N#C[C@@H]1[C@H](c2ccc(-c3cccnc3)cc2)[C@H](CO)N1C(=O)Nc1ccc(F)cc1 returned FN deposit inh inactive, FGF22 binding-1 2.7, EWS-Fli block inactive, PAX8 inh HTS inactive, PGC1a acetyl inh inactive, FGF22 binding-2 inactive and SYPRO no-protein inactive.
Screening COc1ccc(NC(=O)N[C@@H]2CC[C@@H](CCNS(=O)(=O)c3cccc(Cl)c3)O[C@@H]2CO)cc1 returned FN deposit inh inactive, FGF22 binding-1 inactive, EWS-Fli block inactive, PAX8 inh HTS inactive, Env fusion inh inactive and PGC1a acetyl inh inactive.
`CCCNC(=O)N1CC(=O)N2[C@H](C1)[C@@H](c1ccc(-c3cccc(C)c3)cc1)[C@@H]2CO` gave FGF22 binding-1 6.9, EWS-Fli block inactive, PAX8 inh HTS inactive, PGC1a acetyl inh inactive, FGF22 binding-2 inactive and SYPRO no-protein inactive.
Screening C=C1C(=O)C=C[C@]2(C)C[C@@H]3OC(=O)[C@](C)(O)[C@H]3C[C@@H]12 returned FN deposit inh inactive, FGF22 binding-1 inactive, EWS-Fli block 65.3, PAX8 inh HTS 67.2, Env fusion inh inactive, PGC1a acetyl inh inactive and DNA binder FP inactive.
`OCC1OC(n2ccc3c2ncn2ncnc32)C(O)C1O` (stereo unspecified) gave FN deposit inh inactive, FGF22 binding-1 inactive, EWS-Fli block 71, PAX8 inh HTS 72, Env fusion inh 55 and DNA binder FP inactive.
`CCC(=O)N(C)C[C@H]1Oc2cc(C#CC3CC3)ccc2S(=O)(=O)N([C@H](C)CO)C[C@@H]1C` gave FGF22 binding-1 inactive, EWS-Fli block inactive, Env fusion inh inactive and PGC1a acetyl inh inactive.
For COc1ccc(C2c3cc4c(cc3OC(NNC(N)=O)C2C)OCO4)cc1 (stereo unspecified) the results were FN deposit inh inactive, FGF22 binding-1 inactive, EWS-Fli block 50, Env fusion inh inactive, PGC1a acetyl inh inactive and DNA binder FP inactive.
